Experimental data published in ChEMBL document CHEMBL4732233, “Faropenem reacts with serine and metallo-β-lactamases to give multiple products” (Eur J Med Chem, 2021).

Experiments:
[1] = Drug metabolism assessed as VIM-2 (unknown origin)-mediated compound hydrolysis by measuring (R)-2-((1S,2R)-1-carboxy-2-hydroxypropyl)-5-((R)-tetrahydrofuran-2-yl)-2,3-dihydrothiazole-4-carboxylic acid formation at 5 mM incubated for 5 mins by 1H-NMR based analysis; assay type: ADME; conditions: bacteria, 5000 µM
[2] = Drug metabolism assessed as L1 (unknown origin)-mediated compound hydrolysis by measuring (R)-2-((1S,2R)-1-carboxy-2-hydroxypropyl)-5-(4-hydroxybutylidene)-2,5-dihydrothiazole-4-carboxylic acid formation at 5 mM incubated for 5 mins by 1H-NMR based analysis; assay type: ADME; conditions: bacteria, 5000 µM
Method in brief: (§1)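 L1 enzyme (125 nM) reacted with 5 mM faropenem for 5 min in 50 mM sodium phosphate pH 7.5 containing 10% (v/v) D2O. Product species assigned by 1H NMR (700 MHz) methyl resonances.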

[3] = Drug metabolism assessed as VIM-1 (unknown origin)-mediated compound hydrolysis by measuring (R)-2-((1S,2R)-1-carboxy-2-hydroxypropyl)-5-(4-hydroxybutylidene)-2,5-dihydrothiazole-4-carboxylic acid formation at 5 mM incubated for 5 mins by 1H-NMR based analysis; assay type: ADME; conditions: bacteria, 5000 µM
[4] = Drug metabolism assessed as NDM-1 (unknown origin)-mediated compound hydrolysis by measuring (S)-2-((1S,2R)-1-carboxy-2-hydroxypropyl)-5-(4-hydroxybutylidene)-2,5-dihydrothiazole-4-carboxylic acid formation at 5 mM incubated for 5 mins by 1H-NMR based analysis; assay type: ADME; conditions: bacteria, 5000 µM
Method in brief: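 NDM-1 used at 5 μM with 5 mM faropenem, 5 min incubation, in 50 mM sodium phosphate, pH 7.5, 10% (v/v) D2O. Degradation products monitored by 700 MHz 1H NMR via methyl group signals.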

[5] = Drug metabolism assessed as VIM-2 (unknown origin)-mediated compound hydrolysis by measuring (R)-2-((1S,2R)-1-carboxy-2-hydroxypropyl)-5-(4-hydroxybutylidene)-2,5-dihydrothiazole-4-carboxylic acid formation at 5 mM incubated for 5 mins by 1H-NMR based analysis; assay type: ADME; conditions: bacteria, 5000 µM
[6] = Drug metabolism assessed as KPC-2 (unknown origin)-mediated compound hydrolysis by measuring (R)-2-((1S,2R)-1-carboxy-2-hydroxypropyl)-5-(4-hydroxybutylidene)-2,5-dihydrothiazole-4-carboxylic acid formation at 5 mM incubated for 72 mins by 1H-NMR based analysis; assay type: ADME; conditions: bacteria, 1.2 h, 5000 µM
[7] = Drug metabolism assessed as VIM-1 (unknown origin)-mediated compound hydrolysis by measuring (S)-2-((1S,2R)-1-carboxy-2-hydroxypropyl)-5-(4-hydroxybutylidene)-2,5-dihydrothiazole-4-carboxylic acid formation at 5 mM incubated for 5 mins by 1H-NMR based analysis; assay type: ADME; conditions: bacteria, 5000 µM
[8] = test system: Bacteria
[9] = test system: Klebsiella pneumoniae
[10] = test system: Bacteria; remark: listed apart in the source
[11] = Drug metabolism assessed as OXA-48 (unknown origin)-mediated compound hydrolysis by measuring (S)-2-((1S,2R)-1-carboxy-2-hydroxypropyl)-5-((R)-tetrahydrofuran-2-yl)-2,3-dihydrothiazole-4-carboxylic acid formation at 5 mM incubated for 55 mins by 1H-NMR based analysis; assay type: ADME; conditions: bacteria, 5000 µM
Method in brief: (§2)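 Reaction of OXA-48 (5 μM) with 5 mM faropenem for 55 min in 50 mM sodium phosphate pH 7.5, 10% (v/v) D2O. Products assigned from methyl group resonances in 700 MHz 1H NMR spectra.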

[12] = test system: Bradyrhizobium japonicum; conditions: USDA110
[13] = Drug metabolism assessed as OXA10 (unknown origin)-mediated compound hydrolysis by measuring (S)-2-((1S,2R)-1-carboxy-2-hydroxypropyl)-5-(4-hydroxybutylidene)-2,5-dihydrothiazole-4-carboxylic acid formation at 5 mM incubated for 16 hrs by 1H-NMR based analysis; assay type: ADME; conditions: bacteria, 5000 µM
Method in brief: (§3)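 OXA-10 at 5 μM with 5 mM faropenem, incubated 16 h in 50 mM sodium phosphate, pH 7.5, 10% (v/v) D2O. Product formation read by 1H NMR (700 MHz) methyl group resonances.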

[14] = Drug metabolism assessed as OXA-23 (unknown origin)-mediated compound hydrolysis by measuring (R)-2-((1S,2R)-1-carboxy-2-hydroxypropyl)-5-((R)-tetrahydrofuran-2-yl)-2,3-dihydrothiazole-4-carboxylic acid formation at 2 mM incubated for 15 mins by 1H-NMR based analysis; assay type: ADME; conditions: bacteria, 0.25 h, 2000 µM
[15] = Drug metabolism assessed as KPC-2 (unknown origin)-mediated compound hydrolysis by measuring (S)-2-((1S,2R)-1-carboxy-2-hydroxypropyl)-5-(4-hydroxybutylidene)-2,5-dihydrothiazole-4-carboxylic acid formation at 5 mM incubated for 72 mins by 1H-NMR based analysis; assay type: ADME; conditions: bacteria, 1.2 h, 5000 µM
[16] = Drug metabolism assessed as KPC-2 (unknown origin)-mediated compound hydrolysis by measuring (S)-2-((1S,2R)-1-carboxy-2-hydroxypropyl)-5-((R)-tetrahydrofuran-2-yl)-2,3-dihydrothiazole-4-carboxylic acid formation at 5 mM incubated for 72 mins by 1H-NMR based analysis; assay type: ADME; conditions: bacteria, 1.2 h, 5000 µM
[17] = Drug metabolism assessed as VIM-1 (unknown origin)-mediated compound hydrolysis by measuring (R)-2-((1S,2R)-1-carboxy-2-hydroxypropyl)-5-((R)-tetrahydrofuran-2-yl)-2,3-dihydrothiazole-4-carboxylic acid formation at 5 mM incubated for 5 mins by 1H-NMR based analysis; assay type: ADME; conditions: bacteria, 5000 µM
[18] = test system: Mycobacterium tuberculosis H37Rv
[19] = Drug metabolism assessed as KPC-2 (unknown origin)-mediated compound hydrolysis by measuring (R)-2-((1S,2R)-1-carboxy-2-hydroxypropyl)-5-((R)-tetrahydrofuran-2-yl)-2,3-dihydrothiazole-4-carboxylic acid formation at 5 mM incubated for 72 mins by 1H-NMR based analysis; assay type: ADME; conditions: bacteria, 1.2 h, 5000 µM
[20] = Drug metabolism assessed as OXA10 (unknown origin)-mediated compound hydrolysis by measuring (S)-2-((1S,2R)-1-carboxy-2-hydroxypropyl)-5-((R)-tetrahydrofuran-2-yl)-2,3-dihydrothiazole-4-carboxylic acid formation at 5 mM incubated for 16 hrs by 1H-NMR based analysis; assay type: ADME; conditions: bacteria, 5000 µM; method in brief: as §3
[21] = test system: Bacteria; remark: listed apart in the source
[22] = Drug metabolism assessed as OXA10 (unknown origin)-mediated compound hydrolysis by measuring (R)-2-((1S,2R)-1-carboxy-2-hydroxypropyl)-5-(4-hydroxybutylidene)-2,5-dihydrothiazole-4-carboxylic acid formation at 5 mM incubated for 16 hrs by 1H-NMR based analysis; assay type: ADME; conditions: bacteria, 5000 µM; method in brief: as §3
[23] = Drug metabolism assessed as L1 (unknown origin)-mediated compound hydrolysis by measuring (S)-2-((1S,2R)-1-carboxy-2-hydroxypropyl)-5-(4-hydroxybutylidene)-2,5-dihydrothiazole-4-carboxylic acid formation at 5 mM incubated for 5 mins by 1H-NMR based analysis; assay type: ADME; conditions: bacteria, 5000 µM; method in brief: as §1
[24] = Inhibition of KPC-2 (unknown origin); set-up: species or system Bacteria
[25] = test system: Bacteria; remark: listed apart in the source
[26] = Drug metabolism assessed as OXA-48 (unknown origin)-mediated compound hydrolysis by measuring (R)-2-((1S,2R)-1-carboxy-2-hydroxypropyl)-5-(4-hydroxybutylidene)-2,5-dihydrothiazole-4-carboxylic acid formation at 5 mM incubated for 55 mins by 1H-NMR based analysis; assay type: ADME; conditions: bacteria, 5000 µM; method in brief: as §2

Structure (SMILES): C[C@@H](O)[C@H]1C(=O)N2C(C(=O)O)=C([C@H]3CCCO3)S[C@H]12 [FAROPENEM]
- Drug metabolism [1]: Metabolite_Detected
- Drug metabolism [2]: Metabolite_Detected
- Drug metabolism [3]: Metabolite_Detected
- Drug metabolism [4]: Metabolite_Detected
- Drug metabolism [5]: Metabolite_Detected
- Drug metabolism [6]: Metabolite_Detected
- Drug metabolism [7]: Metabolite_Detected
- Km [8]: 5.11 µM
- kcat/Km [9]: 150000 M⁻¹ s⁻¹
- kcat [10]: 43.7 s⁻¹
- Drug metabolism [11]: Metabolite_Detected
- kcat/Km [12]: 8000 M⁻¹ s⁻¹
- Drug metabolism [13]: Metabolite_Detected
- Drug metabolism [14]: Metabolite_Detected
- Drug metabolism [15]: Metabolite_Detected
- Drug metabolism [16]: Metabolite_Detected
- Drug metabolism [17]: Metabolite_Detected
- Km [18]: 23 µM
- Drug metabolism [19]: Metabolite_Detected
- Drug metabolism [20]: Metabolite_Detected
- Km [21]: 16.6 µM
- Drug metabolism [22]: Metabolite_Detected
- Drug metabolism [23]: Metabolite_Detected
- Ki [24]: 44.1 µM
- kcat [25]: 3.71 s⁻¹
- Drug metabolism [26]: Metabolite_Detected
